Data published in paper PMC7825275 (Cancer chemotherapy and pharmacology, 2019).

Tests used:
[1] = Ultrafilterable carboplatin; format: in vivo, human
Summary of the method: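 Ultrafilterable platinum was measured by atomic absorption spectrophotometry in patient plasma. […] Plasma was spun at ~1,000 x g for 10 min and stored at −70°C or colder. Parameters were derived non-compartmentally. AUC targeting bias and precision were taken as mean prediction error and root mean squared prediction error. Cycles were compared by 2-sided exact Wilcoxon signed rank.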

[2] = tested on: patients with advanced solid tumors; experiment: Toxicity by grade; format: in vivo, human; settings: initial cycle of carboplatin and paclitaxel without veliparib
Summary of the method: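 Adverse events were tabulated descriptively as maximum grade in three groups: the chemotherapy-only lead-in cycle, the first veliparib-containing cycle, and all cycles. CBC and serum chemistry including liver function tests were drawn weekly during cycles 1–2, then at the start of every cycle. Veliparib was oral, twice daily on days 1–7; carboplatin/paclitaxel were IV every 21 days.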

patients = settings: days 1-5, with veliparib 10 mg bid; cited from earlier work
[3] = tested on: patients with advanced solid tumors; format: in vivo, human; settings: with veliparib 100 mg BID and carboplatin AUC 6
Summary of the method: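 Standard 3+3 escalation with modified Fibonacci steps. Oral veliparib was given every 12 h on days 1–7 of 21-day cycles, with IV carboplatin/paclitaxel on day 3. For the first 46 patients, cycle 1 was chemotherapy alone and DLT was scored in cycle 2; afterwards all three agents were given in cycle 1, which was the DLT cycle. Growth factors were barred in cycles 1–2. MTD was the highest dose with ≤1/6 DLTs.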

[4] = Paclitaxel plasma pharmacokinetics; format: in vivo, human; settings: cycle 1 (veliparib -) vs cycle 2 (veliparib +)
Summary of the method: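 Patient plasma from heparinized blood drawn pre-dose and at 0.5–24 h after start of IV paclitaxel infusion, in the chemotherapy-alone lead-in cycle and in the veliparib cycle (day 3). Samples were spun at ~1,000 x g for 10 min and plasma held at −70°C or colder. Quantitation was by LC-MS/MS with [13C6]-paclitaxel internal standard. Parameters were derived non-compartmentally and paired cycles compared by 2-sided exact Wilcoxon signed rank.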

Question: Which “Carboplatin exposure, effect of the presence of veliparib or veliparib dose” value ([1]; cycle 1 (veliparib -) vs cycle 2 (veliparib +)) does the source give for `N.N.O=C([O-])C1(C(=O)[O-])CCC1.[Pt+2]` [carboplatin] here?
Answer: Its value is “not impacted”.

Question: What about the “ME as % of AUC 6 mg•min/mL” value ([1]; in the absence of veliparib) of the same molecule?
Answer: Its value is 31%.

Question: And the “RMSE as % of AUC 6 mg•min/mL” value ([1]; in the absence of veliparib)?
Answer: Its value is 57%.

Question: And the “ME as % of AUC 6 mg•min/mL” value ([1]; in the presence of veliparib)?
Answer: Its value is 22%.

Question: What about the “RMSE as % of AUC 6 mg•min/mL” value ([1]; in the presence of veliparib) of the same molecule?
Answer: The value was 45%.

Question: Which “neutropenia grade 3” value [2] does the source give for carboplatin and paclitaxel here?
Answer: Its value is 20%.

Question: What about the “neutropenia grade 4” value [2] of the same molecule?
Answer: The value was 24%.

Question: What about the “neutropenia, % of patients” value [2] of the same molecule?
Answer: Its value is 56%.

Question: Which “MTD, topotecan dose” value (patients) does the source give for `CC[C@@]1(O)C(=O)OCc2c1cc1n(c2=O)Cc2cc3c(CN(C)C)c(O)ccc3nc2-1` [topotecan] here?
Answer: The value was 0.6 mg.

Question: What does the source list for `CC(=O)O[C@H]1C(=O)[C@@]2(C)[C@H]([C@H](OC(=O)c3ccccc3)[C@]3(O)C[C@H](OC(=O)[C@H](O)[C@@H](NC(=O)c4ccccc4)c4ccccc4)C(C)=C1C3(C)C)[C@]1(OC(C)=O)CO[C@@H]1C[C@@H]2O` [paclitaxel]?
Answer: MTD and RP2D, paclitaxel dose [3]: 200 mg/m^2; paclitaxel exposure, effect of the presence of veliparib or veliparib dose [4]: not impacted
